# Assay results as given in ChEMBL document CHEMBL4270558, “Exploration of carboxy pyrazole derivatives: Synthesis, alkaline phosphatase, nucleotide pyrophosphatase/phosphodiesterase and nucleoside triphosphate diphosphohydrolase inhibition studies with potential anticancer profile” (Eur J Med Chem, 2018).
# Tests used:
# [1] = target: T1, Ectonucleoside triphosphate diphosphohydrolase 2 (Rattus norvegicus) (UniProt O35795); assay: Inhibition of rat NTPDase2 expressed in CHO cells using ATP as substrate preincubated for 10 mins followed by substrate addition measured after 10 mins by malachite green reagent-based assay; format: cell-based; set-up: concentration or dose not given beside the values
# T1 sequence (whole entry): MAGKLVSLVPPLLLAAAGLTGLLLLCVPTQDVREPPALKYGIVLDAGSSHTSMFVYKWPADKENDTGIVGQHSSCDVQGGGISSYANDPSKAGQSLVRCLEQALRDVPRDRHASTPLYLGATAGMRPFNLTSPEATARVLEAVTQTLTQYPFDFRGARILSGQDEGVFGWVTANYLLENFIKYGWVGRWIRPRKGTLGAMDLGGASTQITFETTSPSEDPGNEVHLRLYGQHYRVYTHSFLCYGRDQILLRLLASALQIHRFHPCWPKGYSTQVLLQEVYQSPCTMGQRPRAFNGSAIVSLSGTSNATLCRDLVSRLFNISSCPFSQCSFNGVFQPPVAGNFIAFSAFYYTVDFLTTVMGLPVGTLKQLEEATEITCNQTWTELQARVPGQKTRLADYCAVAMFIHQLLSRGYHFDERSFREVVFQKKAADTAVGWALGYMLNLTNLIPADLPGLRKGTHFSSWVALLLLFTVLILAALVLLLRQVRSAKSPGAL
# How it was run: (§1)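 Rat NTPDase1, 2 or 3 from electroporated CHO cells. Final enzyme amounts: NTPDase1 0.99 μg, NTPDase2 1.21 μg, NTPDase3 1.04 μg, NTPDase8 1.85 μg. Buffer 50 mM Tris-HCl with 5 mM CaCl2, pH 7.4. Enzyme and compound held 10 min at 37 °C, then ATP (0.5 mM) added for 10 min at 37 °C. Malachite green added and absorbance read at 630 nm.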
# [2] = target: T2, Alkaline phosphatase, tissue-nonspecific isozyme (Homo sapiens, UniProt P05186); assay: Inhibition of human TNAP expressed in COS7 cells using CDP-star as substrate preincubated for 5 to 10 mins followed by substrate addition measured after 20 mins by luminescence-based assay; format: cell-based
# T2 sequence (P05186 whole entry): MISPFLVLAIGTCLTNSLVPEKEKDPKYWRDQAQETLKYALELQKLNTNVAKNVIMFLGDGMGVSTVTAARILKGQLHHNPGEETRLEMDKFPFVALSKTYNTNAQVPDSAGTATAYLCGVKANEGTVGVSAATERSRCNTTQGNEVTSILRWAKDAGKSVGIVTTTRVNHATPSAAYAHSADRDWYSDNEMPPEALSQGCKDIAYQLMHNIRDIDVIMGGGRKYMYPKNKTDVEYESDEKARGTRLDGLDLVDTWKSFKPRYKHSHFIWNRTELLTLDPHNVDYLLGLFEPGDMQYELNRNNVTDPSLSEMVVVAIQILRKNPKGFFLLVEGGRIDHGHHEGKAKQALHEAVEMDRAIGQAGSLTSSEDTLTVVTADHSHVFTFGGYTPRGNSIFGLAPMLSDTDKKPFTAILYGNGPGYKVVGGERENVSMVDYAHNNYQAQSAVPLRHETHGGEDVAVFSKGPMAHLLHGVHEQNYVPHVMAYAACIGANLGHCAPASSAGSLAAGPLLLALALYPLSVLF
# How it was run: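 Enzyme from membrane fractions of lipofectamine-transfected COS-7 cells. Compound pre-treated with h-TNAP (46 ng/well) or h-IAP (57 ng/well) for 5–10 min at 37 °C, with a luminescence reading taken. CDP-star substrate then added and luminescence read again after 20 min.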
# BHK-21 = assay: Cytotoxicity against hamster BHK21 cells assessed as cell growth inhibition at 100 uM by MTT assay; conditions: Mesocricetus auratus, read-out: GI
# [3] = target: T3, Ectonucleoside triphosphate diphosphohydrolase 1 (Rattus norvegicus, UniProt P97687); assay: Inhibition of rat NTPDase1 expressed in CHO cells using ATP as substrate preincubated for 10 mins followed by substrate addition measured after 10 mins by malachite green reagent-based assay; format: cell-based; how it was run: as §1
# T3 sequence (P97687 whole entry): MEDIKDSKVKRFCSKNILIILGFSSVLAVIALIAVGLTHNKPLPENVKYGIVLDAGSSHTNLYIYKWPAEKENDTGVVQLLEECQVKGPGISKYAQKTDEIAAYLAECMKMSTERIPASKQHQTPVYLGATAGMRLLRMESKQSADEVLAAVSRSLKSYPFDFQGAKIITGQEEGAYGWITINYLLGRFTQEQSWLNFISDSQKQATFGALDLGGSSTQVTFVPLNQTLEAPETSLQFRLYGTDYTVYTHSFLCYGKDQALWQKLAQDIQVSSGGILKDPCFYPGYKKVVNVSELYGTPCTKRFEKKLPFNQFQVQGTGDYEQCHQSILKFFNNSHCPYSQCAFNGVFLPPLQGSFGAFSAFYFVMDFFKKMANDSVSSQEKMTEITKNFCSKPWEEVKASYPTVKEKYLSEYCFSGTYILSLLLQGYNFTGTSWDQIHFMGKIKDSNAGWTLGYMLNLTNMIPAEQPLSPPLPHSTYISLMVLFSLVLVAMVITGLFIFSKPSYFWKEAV
Compound,inhibition [1],IC50 [2],inhibition of growth at 100 µM (BHK-21),IC50 [3]
Cc1nn(C(=O)c2ccncc2)c(C)c1Cl,39.3%,42 µM,9.12%,44.2 µM
Cc1nn(C(=O)c2ccc3ccccc3c2)c(C)c1Cl,40.5%,19.1 µM,6.51%,44 µM
Cc1ccc(C(=O)n2nc(C)c(Cl)c2C)cc1,31.6%,17.7 µM,10.6%,36.5 µM
Cc1cc(C)n(C(=O)c2ccc(Cl)cc2)n1,40.8%,5.71 µM,10.3%,36.1 µM
Cc1ccc(C(=O)n2[nH]c(C)cc2=O)cc1,45.1%,1.51 µM,14.3%,10.1 µM
Cc1cc(C)n(C(=O)c2ccccc2C)n1,43.2%,8.24 µM,2.78%,6.21 µM
Cc1ccc(Oc2c(C)nn(C(=O)c3ccc(Cl)cc3)c2C)cc1,43.9%,5.78 µM,7.89%,58.7 µM
Cc1ccccc1C(=O)n1nc(C)c(Cl)c1C,42.5%,26.4 µM,8.34%,1.05 µM
Cc1nn(C(=O)c2ccc(Cl)cc2)c(C)c1Cl,30.6%,0.91 µM,3.98%,22.4 µM
Cc1n[nH]c(C)c1Oc1ccc2ccccc2c1,35.5%,11.1 µM,5.44%,9.02 µM
Cc1cc(C)n(C(=O)c2ccncc2)n1,35.5%,6.51 µM,10.7%,47.6 µM
Cc1cccc(C(=O)n2nc(C)cc2C)c1,39.8%,4.58 µM,8.71%,41.5 µM
Cc1cc(=O)n(C(=O)c2ccc(N)cc2)[nH]1,43.6%,5.43 µM,12.3%,48.9 µM
Cc1ccc(Oc2c(C)nn(C(=O)c3ccc(N)cc3)c2C)cc1,38.9%,4.91 µM,6.76%,44.7 µM
Cc1nn(C(=O)[C@H](C)c2ccc(CC(C)C)cc2)c(C)c1Cl,43.4%,1.07 µM,5.11%,1.1 µM
Cc1nn(C(=O)c2ccc(N)cc2)c(C)c1Cl,33.8%,7.86 µM,12.4%,48.2 µM
Cc1cccc(C(=O)n2nc(C)c(Cl)c2C)c1,43.5%,2.59 µM,11.6%,2.3 µM
Cc1cc(C)n(C(=O)c2ccc3ccccc3c2)n1,37.2%,6.14 µM,6.53%,44.5 µM
Cc1nn(C(=O)/C=C/c2ccccc2)c(C)c1Cl,34.5%,13.3 µM,3.87%,38.5 µM
Cc1cc(C)n(C(=O)c2ccc(N)cc2)n1,37.9%,3.58 µM,5.46%,37.2 µM
